Screening data (PubChem BioAssay)
Rev-erbA mod: modulators of Rev-erb alpha DNA binding, primary screen, biochemical, FITC-DNA, fluorescence polarization, uHTS; Rev-erbα–FITC-DNA binding, 90 min; activity, % at 10 µM; 0.79% of 370,000 active; AID 1259318, 2017;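 active = activity above about 14%, limit read from the data; passing the limit was not always enough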;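 also: 0% = DMSO wells with 35 nM protein and 100% = DMSO wells with 750 nM protein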
Target sequence (P20393 whole entry, looked up): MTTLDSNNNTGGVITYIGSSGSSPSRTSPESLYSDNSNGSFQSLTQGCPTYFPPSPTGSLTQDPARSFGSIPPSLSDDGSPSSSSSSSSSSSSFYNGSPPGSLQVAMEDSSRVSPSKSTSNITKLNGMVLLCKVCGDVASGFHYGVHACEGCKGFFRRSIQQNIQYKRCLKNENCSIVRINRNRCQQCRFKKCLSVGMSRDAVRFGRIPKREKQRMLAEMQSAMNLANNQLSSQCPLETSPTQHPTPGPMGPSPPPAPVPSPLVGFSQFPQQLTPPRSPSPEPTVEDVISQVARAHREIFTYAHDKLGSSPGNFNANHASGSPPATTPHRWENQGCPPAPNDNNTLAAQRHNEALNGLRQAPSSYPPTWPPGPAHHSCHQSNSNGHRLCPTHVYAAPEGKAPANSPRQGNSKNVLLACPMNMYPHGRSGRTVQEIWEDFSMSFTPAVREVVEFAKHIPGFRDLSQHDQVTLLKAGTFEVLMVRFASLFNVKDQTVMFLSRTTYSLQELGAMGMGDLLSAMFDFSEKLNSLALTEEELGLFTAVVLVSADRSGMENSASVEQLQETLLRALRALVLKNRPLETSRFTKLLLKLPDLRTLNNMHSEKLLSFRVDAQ
NR2E3 ag-1: inhibitors of NR2E3-RetCOR corepressor binding, primary screen, NR2E3 agonist project, biochemical, TR-FRET, GST-NR2E3, biotin-RetCOR. inhibition of corepressor binding, % at 4.78 µM. Photoreceptor-specific nuclear receptor (Homo sapiens), Q9Y5X4. 1536-well. 0.12% of 320,000 active. AID 2300, 2010;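 active = percent inhibition above the cutoff of mean plus 3 SD of all tested compounds, set per screening campaign, cut at about 20% in these data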;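 also: 0% = DMSO wells and 100% = biotin wells as full block of FRET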
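Test system – NR2E3–RetCOR corepressor complex · Quantity – NR2E3 fusion 1.35 nM · Buffer or medium – Tris pH 7.5 · Incubation – Compound–protein incubation for 5 h at 4 °C · Technique – TR-FRET, Eu(K)-anti-GST donor, streptavidin-D2 acceptor, ex 340, em 617/671 nm · Evaluation – percent inhibition of 671/617 nm emission ratio versus biotin and DMSO controls · Plate – 1536-well format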
rCAG RNA binder: binders of r(CAG) RNA repeats, primary screen, biochemical, fluorescence; r(CAG) RNA repeat, TO-PRO-1 dye displacement fluorescence; inhibition, % at 3 µM; 1.3% of 370,000 active;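 active = inhibition above the plate cutoff, the mean of all test compounds on that plate plus 3 SD, cut at about 35% in these data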;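 also: 0% = DMSO alone and 100% = 100 µM mitoxantrone as full dye displacement; higher means more dye released from RNA so lower well fluorescence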
PG9 binder: binders of HIV-1 gp120 antibody PG9, primary screen, biochemical, TR-FRET | HIV-1 gp120 / PG9 antibody interaction | TR-FRET gp120-PG9 antibody binding | inhibition, % at 6.7 µM | 0.43% of 360,000 active | AID 624416, 2012; in the data active = inhibition above about 8.5%
NR2E3 ag-2: NR2E3 agonists in two-hybrid cells, primary screen, cell-based, luminescence, CHO-S, Gal4-NCOR/VP16-NR2E3 | Photoreceptor-specific nuclear receptor (Homo sapiens), Q9Y5X4 | inhibition of corepressor binding, % at 3.98 µM | AID 602229, 2012 | luciferase | 0.35% of 360,000 active;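 active = inhibition above the mean of all tested compounds plus 3 SD, cut at about 70% in these data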;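 also: 0% = DMSO with NR2E3 transfected cells and 100% = cells lacking NR2E3 construct; higher means lower luciferase signal from less NR2E3 corepressor binding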
rCAG bind conf: small molecules binding CAG repeat RNA – biochemical, fluorescence, confirmation | shares compounds with rCAG RNA binder | r(CAG) RNA repeat, TO-PRO-1 dye displacement fluorescence | inhibition, % at 3 µM | 70% of 4,300 active;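 active = inhibition above a per-plate cutoff, the mean inhibition of sample wells plus 3 SD, cut at about 35% in these data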;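 also: loss of TO-PRO-1 fluorescence as compound displaces dye from 1x1 AA loop RNA; 0% = DMSO only wells and 100% = 100 µM mitoxantrone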
DNA CAG counter: displacement of TO-PRO-1 from CAG DNA duplex, counter-screen for rCAG RNA repeat binder project, biochemical, fluorescence, TO-PRO-1 dye, d(CAG) DNA oligo; shares compounds with rCAG RNA binder; d(CAG) DNA oligo TO-PRO-1 dye displacement; inhibition, % at 3 µM; 94% of 4,300 active;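 active = inhibition above its plate's cutoff, the mean test-well inhibition plus 3 SD, cut at about 4.8% in these data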;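 also: 0% = DNA dye mix with DMSO and 100% = 100 µM mitoxantrone; hits displace the dye from DNA and so lower well fluorescence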
* hit, by the source's call; . = not tested or not shown. Hits are enriched below; roughly 2.6% of the tested compounds scored in any of these assays.

SMILES	Rev-erbA mod	NR2E3 ag-1	rCAG RNA binder	PG9 binder	NR2E3 ag-2	rCAG bind conf	DNA CAG counter
O=C(c1cc2nc(-c3ccco3)cc(C(F)(F)F)n2n1)N1CCCCCC1	-9	-1	2	-1	21	.	.
COc1ccccc1NC(=O)c1c(NC(=O)CCC(=O)O)sc2c1CCCCC2	0	0	13	0	-23	.	.
Cc1ccc(C2C(C#N)=C(N)Oc3n[nH]c(-c4ccccc4)c32)o1 (stereo not given)	-2	1	41*	2	-29	40*	20*
CS(=O)(=O)C1=NSC2=NC(=O)/C(=C\c3cccn3-c3ccc(Cl)cc3)C(=N)N21	-15	2	85*	0	-3	85*	54*
Cc1cc(/C=C2\C(=N)N3N=C(S(C)(=O)=O)SC3=NC2=O)c(C)n1Cc1ccccc1	-5	-3	66*	0	10	89*	62*
C=CCNC(=S)NNC(=O)CSc1nc2ccccc2s1	1	0	3	0	-19	.	.
CN(CC(=O)NCC1CCCCC1)CC(=O)Nc1ccccc1Br	-2	1	-2	-1	30	.	.
C[C@]12CCC3c4ccc(O)cc4CCC3C1CC[C@@H]2O (stereo not given in full)	-1	.	.	.	.	.	.
Cc1ccc(NC(=S)NNC(=O)CSc2nc3ccccc3c(=O)n2-c2ccc(Cl)cc2)cc1	-3	.	57*	.	.	47*	22*
Cc1cc(O)c(-c2cc(C(=O)Nc3ccc(S(=O)(=O)N4CCOCC4)cc3)[nH]n2)cc1C	3	-6	41*	0	10	29	15*
CCOC(=O)C1CSCCS(=O)(=O)N1Cc1ccc(F)cc1F (stereo not given)	0	.	1	-2	.	.	.
O=C(CN1C(=O)S/C(=C\C=C\c2ccccc2)C1=O)Nc1ccc(C(=O)O)cc1	-5	-2	54*	0	-23	46*	18*
Cc1oc(-c2ccccc2)cc1C(=O)NC(Cc1c[nH]c2ccccc12)C(=O)O (stereo not given)	-5	2	40*	-1	-40	52*	18*
COc1ccc(S(=O)(=O)Nc2cc(Sc3ncn[nH]3)c(O)c3ccccc23)cc1	5	.	43*	-5	.	24	9.8*
O=C(Nc1ccc(S(=O)(=O)N2CCOCC2)cc1)c1cc(-c2cc(Cl)ccc2O)n[nH]1	4	1	46*	0	-4	50*	21*
COc1ccc(/C=C/C(=O)Nc2ccc(S(=O)(=O)Nc3onc(C)c3C)cc2)cc1OC	-5	2	39*	-2	-1	38*	11*
O=c1[nH]c(CSc2nnnn2-c2ccc(Cl)cc2)nc2ccccc12	-2	-6	1	0	-16	.	.
COc1ccc(C=C2SC(=S)N(CCCC(=O)Nc3ccc(C(=O)O)c(O)c3)C2=O)cc1OC	2	.	80*	-2	-11	75*	41*
CC(C)(C)c1ccc2c(c1)OC(C(=O)N/N=C\c1ccc(-c3cccc(C(=O)O)c3)o1)CO2 (stereo not given)	1	0	41*	-1	-89	77*	43*
COc1cc(C)ccc1OCC(=O)OCC(=O)c1[nH]c(C)c(C(C)=O)c1C	-4	.	2	0	-19	.	.
O=C(c1cc(Br)c(Br)s1)N1CCN(C/C=C/c2ccccc2)CC1	0	-3	36*	-2	14	3	3
COC(=O)c1ccc2nc(-c3ccco3)c(Cc3ccccc3OC)n2c1	-3	.	22	1	.	.	.
CC1CN=C(c2ccccc2)O1 (stereo not given)	0	.	2	-1	-12	.	.
Cc1cccc(NC(=O)C2CCN(S(=O)(=O)c3cccc4nsnc34)CC2)c1	6	3	5	-1	-3	.	.
CCOC(=O)c1c(/N=C/c2cc(OC)cc([N+](=O)[O-])c2O)sc(C)c1C	3	0	6	-4	-15	.	.
